# According to ChEMBL document CHEMBL1125497, “Synthesis and anticonvulsant activity of enaminones” (J Med Chem, 1992):
# How the values were obtained:
# [1] = Oral dose producing neurotoxic effects in 50% of rats; format: ADME, organism-based; conditions: rat, in vivo
# In short: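 Phase VI screen in male Sprague-Dawley rats dosed orally. MES protection and rotorod toxicity were scored as animals responding over animals tested at 0.25, 0.5, 1, 2 and 4 h.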
# Rattus norvegicus [2] = test: Dose reducing the seizure severity in rat cornea 0.5 hr after peroral administration.; format: functional; conditions: po
# In short: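 Sprague-Dawley rats (85–95 g initial) were kindled with 4 s, 8 mA corneal stimulations (butacaine anesthesia) to 10 consecutive stage 5 seizures. After a vehicle shock and a 2-day shock-free period, test drug was given ip or po and a single shock applied at time of peak effect. Seizures were scored on a modified Racine 0–5 scale. ED50 is the dose reducing severity by 50% (Litchfield–Wilcoxon).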
# [3] = Time of peak neurotoxic effect in CF1 mice; format: ADME; conditions: mouse, in vivo
# In short: (§1)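 Male CF1 mice (ca. 24–34 g), compound ip in 0.5% methylcellulose suspension; neurological deficit assessed by rotorod test, time (h) of peak neurotoxic effect recorded for TD50 determination.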
# [4] = Time of peak anticonvulsant effect in CF1 mice; format: functional, Mus musculus
# In short: (§2)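 Male CF1 mice (ca. 24–34 g), compound in 0.5% methylcellulose suspension given ip or po; time (h) at which MES protection (against tonic hind limb extension) peaked was recorded and used for ED50 determination.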
# [5] = Antiepileptic activity in male CF1 mice 30 min after administration measured in neurological toxicity (Tox) test at a dose of 100 mg/kg (no. of animals treated /protected); activity value is 0/8; format: functional, Mus musculus
# [6] = Antiepileptic activity in male CF1 mice 4 hr after administration measured in neurological toxicity (Tox) test at a dose of 100 mg/kg (no. of animals treated /protected); activity value is 0/4; format: functional, Mus musculus
# [7] = Antiepileptic activity in male CF1 mice 4 hr after administration measured in subcutaneous pentylenetetrazole (scMet) test at a dose of 100 mg/kg; activity value is 0/1; format: functional, Mus musculus
# [8] = Dose at which anticonvulsant activity was observed in mice; format: functional, Mus musculus
# [9] = Antiepileptic activity in male CF1 mice 4 hr after administration measured in maximum electroshock seizure(MES) test at a dose of 100 mg/kg (no. of animals treated /protected); activity value is 0/3; format: functional, Mus musculus
# [10] = Antiepileptic activity in male CF1 mice 30 min after administration measured in subcutaneous pentylenetetrazole (scMet) test at a dose of 100 mg/kg (no. of animals treated /protected); activity value is 0/1; format: functional, Mus musculus
# [11] = Antiepileptic activity in male CF1 mice 30 min after administration measured in maximum electroshock seizure(MES) test at a dose of 100 mg/kg (no. of animals treated /protected); activity value is 2/3; format: functional, Mus musculus
# [12] = Antiepileptic activity in male CF1 mice 30 min after administration measured in subcutaneous pentylenetetrazole (scMet) test at a dose of 300 mg/kg (no. of animals treated /protected); activity value is 0/1; format: functional, Mus musculus
# [13] = Antiepileptic activity in male CF1 mice 4 hr after administration measured in subcutaneous pentylenetetrazole (scMet) test at a dose of 300 mg/kg (no. of animals treated /protected); activity value is 0/1; format: functional, Mus musculus
# [14] = Antiepileptic activity in male CF1 mice 30 min after administration measured in neurological toxicity (Tox) test at a dose of 300 mg/kg (no. of animals treated /protected); activity value is 0/4; format: functional, Mus musculus
# [15] = Antiepileptic activity in male CF1 mice 30 min after administration measured in maximum electroshock seizure(MES) test at a dose of 100 mg/kg (no. of animals treated /protected); activity value is 1/3; format: functional, Mus musculus
# [16] = Antiepileptic activity in male CF1 mice 4 hr after administration measured in neurological toxicity (Tox) test at a dose of 300 mg/kg (no. of animals treated /protected); activity value is 0/2; format: functional, Mus musculus
# [17] = Antiepileptic activity in male CF1 mice 4 hr after administration measured in maximum electroshock seizure(MES) test at a dose of 300 mg/kg (no. of animals treated /protected); activity value is 0/1; format: functional, Mus musculus
# [18] = Antiepileptic activity in male CF1 mice 30 min after administration measured in maximum electroshock seizure(MES) test at a dose of 300 mg/kg (no. of animals treated /protected); activity value is 1/1; format: functional, Mus musculus
# [19] = Antiepileptic activity in male CF1 mice 4 hr after administration measured in subcutaneous pentylenetetrazole (scMet) test at a dose of 100 mg/kg (no. of animals treated /protected); activity value is 0/1; format: functional, Mus musculus
# Rattus norvegicus [20] = test: Dose reducing the seizure severity in rat cornea 1 hr after peroral administration; format: functional; conditions: po
# In short: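 Same corneal-kindled Sprague-Dawley rat procedure with the drug given po. Vehicles: 0.5% methylcellulose, 0.9% NaCl or corn oil. Single shock at the time of peak effect, scored on the modified Racine scale. ED50 by Litchfield-Wilcoxon, taken as the dose that reduced seizure severity by 50%.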
# Rattus norvegicus [21] = test: Average seizure score for the rat cornea 0.5 hr after intraperitoneal administration of 30 mg/Kg of compound; format: functional
# In short: (§3)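 Sprague-Dawley rats (85–95 g initial weight) kindled by corneal stimulation (4 s, 8 mA) twice daily for 5 to 6 days, then once daily until 10 consecutive stage 5 seizures. Butacaine sulfate 1% applied to the cornea as a topical anaesthetic. After a vehicle shock and a 2-day shock-free period, drug given ip, then a single shock at the time of peak effect. Scored on the modified Racine scale (0–5).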
# [22] = Time of peak neurotoxic effect in CF1 MICE after ip administration.; format: ADME, organism-based; conditions: mouse, in vivo; in short: as §1
# Rattus norvegicus [23] = test: Intraperitoneal dose (0 mg/Kg) reducing rat corneal kindling 0.5 hr after administration.; format: functional; in short: as §3
# Rattus norvegicus [24] = test: Intraperitoneal dose (25 mg/Kg) reducing rat corneal kindling 0.5 hr after administration.; format: functional; in short: as §3
# [25] = Time of peak anticonvulsant effect in CF1 MICE after ip administration.; format: functional, Mus musculus; in short: as §2
# Rattus norvegicus [26] = test: Intraperitoneal dose (20 mg/Kg) reducing rat corneal kindling 0.5 hr after administration.; format: functional; in short: as §3
# Rattus norvegicus [27] = test: Average seizure score for the rat cornea 0.5 hr after intraperitoneal administration of 0 mg/Kg of compound; format: functional; in short: as §3
# Rattus norvegicus [28] = test: Intraperitoneal dose (30 mg/Kg) reducing rat corneal kindling 0.5 hr after administration.; format: functional; in short: as §3
# [29] = Dose showing neurotoxicity in 50% of the at the time of peak neurotoxic effect in CF1 MICE after ip administration.; format: toxicity, organism-based; conditions: CF1, mouse, in vivo
# In short: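 CF1 male mice (ca. 24–34 g), dosed ip in 0.5% methylcellulose suspension. Neurotoxicity measured by the rotorod test at the time of peak neurotoxic effect. TD50 and confidence limits by the Litchfield-Wilcoxon method.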
# [30] = Dose elevating electroshock induced seizure by 20% in CF1 mice after ip administration.; format: functional, Mus musculus
# In short: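 In CF1 male mice (ca. 24–34 g), compound was given ip in 0.5% methylcellulose. The current giving hind limb extension in 50% of mice was found by the up-and-down method, with 15–25 mice per group and a vehicle control group run with each experimental group. At least three doses were tested. The dose raising threshold current by 20% was taken from a plot of dose against % threshold increase.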
# [31] = Dose protecting 50% of the mice from tonic hind limb extension at the time of […] after ip administration.; format: functional; conditions: Mus musculus, Hindlimb
# In short: (§4)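 Phase II quantification in CF1 male mice (ca. 24–34 g), dosing ip or po in 0.5% methylcellulose suspension. ED50 is protection from tonic hind limb extension in MES. TD50 is rotorod neurotoxicity. Both were read at time of peak effect and derived by Litchfield–Wilcoxon with 95% confidence limits.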
# Rattus norvegicus [32] = test: Average seizure score for the rat cornea 0.5 hr after intraperitoneal administration of 15 mg/Kg of compound; format: functional; in short: as §3
# Rattus norvegicus [33] = test: Average seizure score for the rat cornea 0.5 hr after intraperitoneal administration of 20 mg/Kg of compound; format: functional; in short: as §3
# Rattus norvegicus [34] = test: Intraperitoneal dose (15 mg/Kg) reducing rat corneal kindling 0.5 hr after administration.; format: functional; in short: as §3
# [35] = Antiepileptic activity in male CF1 mice 4 hr after administration measured in maximum electroshock seizure(MES) test at a dose of 300 mg/kg (no. of animals treated /protected); activity value is 1/1; format: functional, Mus musculus
# [36] = Antiepileptic activity in male CF1 mice 30 min after administration measured in neurological toxicity (Tox) test at a dose of 300 mg/kg (no. of animals treated /protected); activity value is 1/4; format: functional, Mus musculus
# [37] = Dose protecting 50% of the mice from tonic hind limb extension at the time of peak convulsant effect after po administration.; format: functional; conditions: Mus musculus, Hindlimb; in short: as §4
# [38] = Time of peak anticonvulsant effect in CF1 MICE after po administration.; format: functional, Mus musculus; in short: as §2
# [39] = Protective index was measured as TD50/MES ED50 in mice on ip administration; format: ADME, organism-based; conditions: mouse, in vivo, read-out: PI
# In short: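 Male CF1 mice (ca. 24–34 g), compound given ip as 0.5% methylcellulose suspension. MES ED50 = dose protecting 50% from tonic hind limb extension; TD50 = median neurotoxic dose by rotorod; both at time of peak effect, with confidence limits by Litchfield and Wilcoxon. PI = TD50/MES ED50.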
# [40] = Antiepileptic activity in male CF1 mice 30 min after administration measured in subcutaneous pentylenetetrazole (scMet) test at a dose of 100 mg/kg (no. of animals treated /protected) activity value is 0/1; format: functional, Mus musculus
SMILES,Activity [5],Activity [6],Activity [7],Dose [8],Activity [9],Activity [10],Activity [12],Activity [13],Activity [15],Activity [16],Activity [18],TPE [22],TPE [25],TD50 [29],Dose [30],ED50 [31],also measured
O=C1NC(=O)C(c2ccccc2)(c2ccccc2)N1 [PHENYTOIN],–,–,–,–,–,–,–,–,–,–,–,–,–,–,–,–,TD50 [1]: > 3000 mg/kg; ED50 (Rattus norvegicus [2]): > 100 mg/kg; TPE [3]: 2; TPE [4]: 2
CCc1ccc(NC2=CC(=O)C(C(=O)OC)C(C)C2)cc1 (stereo not given),0,0,0,<=100 mg kg-1,0,0,–,–,–,–,–,–,–,–,–,–,Activity [11]: 2
COC(=O)C1C(=O)C=C(Nc2cc(OC)ccc2OC)CC1C (stereo not given),0,0,–,<=100 mg kg-1,0,0,0,0,1,0,1,–,–,–,–,–,Activity [14]: 0; Activity [17]: 0; Activity [19]: 0
O=C1CN=C(c2ccccc2Cl)c2cc([N+](=O)[O-])ccc2N1 [CLONAZEPAM],–,–,–,–,–,–,–,–,–,–,–,–,–,–,–,–,ED50 (Rattus norvegicus [20]): 0.7 mg/kg
CCC1(c2ccccc2)C(=O)NC(=O)NC1=O [PHENOBARBITAL],–,–,–,–,–,–,–,–,–,–,–,1,1,92 mg/kg,3 mg/kg,18 mg/kg,Average seizure score (Rattus norvegicus [21]): 1.3; Reduction (Rattus norvegicus [23]): 0%; Reduction (Rattus norvegicus [24]): 70%; Reduction (Rattus norvegicus [26]): 68%; Average seizure score (Rattus norvegicus [27]): 5; Reduction (Rattus norvegicus [28]): 74%; Average seizure score (Rattus norvegicus [32]): 2.7; Average seizure score (Rattus norvegicus [33]): 1.7; Reduction (Rattus norvegicus [34]): 47%
CC1(C)CC(O)=C/C(=N\Cc2ccccc2)C1,0,0,0,>100 mg/kg,0,–,0,0,1,0,1,0.25,0.5,148 mg/kg,20 mg/kg,53 mg/kg,Activity [35]: 1; Activity [36]: 1; ED50 [37]: 211 mg/kg; TPE [38]: 0.5; selectivity ratio [39]: 2.8; Activity [40]: 0
